Experimental data published in ChEMBL document CHEMBL5303300, “EUbOPEN Chemogenomics Library - Multiplex” (2023).
“And” between values parts separate entries of the source, which are not always exact repeats. Equal values may be shown once.

Experiments:
Format in all cases: toxicity, cell-based
Fibroblast = assay: Multiplex assay against human fibroblast; details: number of replicates 2
Summary of the method: (§1)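 With compound added, live cells were imaged on a CQ1 microscope at 37°C and 5% CO2; staining with Hoechst33342, BioTracker Green Microtubule Cytoskeleton Dye, MitoTracker Red and Annexin V Alexa Fluor 680 had been done at seeding. The CellPathfinder machine-learning gating scheme split cells into Hoechst high-intensity objects or normal cells, normal cells into healthy, pyknosed or fragmented nuclei, and pyknosed cells into mitotic or apoptotic. The tubulin, mitochondrial-mass and membrane-permeability phenotypes are per cents of healthy-nucleus cells.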

HEK-293T = assay: Multiplex assay against HEK293T; details: human, number of replicates 2; summary of the method: as §1
U2OS = assay: Multiplex assay against U2OS; details: human, number of replicates 2; summary of the method: as §1
[1] = 12 h, 1 µM, compound concentration 1 uM
[2] = 12 h, 10 µM, compound concentration 10 uM
[3] = 24 h, 1 µM, compound concentration 1 uM
[4] = 24 h, 10 µM, compound concentration 10 uM
[5] = 48 h, 1 µM, compound concentration 1 uM
[6] = 48 h, 10 µM, compound concentration 10 uM

## CC(C)(C)c1cnc(CSc2cnc(NC(=O)C3CCN(CC(=O)NCCOCCOCCOCCNc4cccc5c4C(=O)N(C4CCC(=O)NC4=O)C5=O)CC3)s2)o1 (configuration not stated)
Fibroblast; [1]
  Population Apoptotic (%): 44% and 47%
  Population Fragmented Nuclei (%): 8% and 7%
  Population Healthy Nuclei (%): 70% and 73%
  Population Hoechst High Intensity Objects (%): 0%
  Population Membrane Permeable-Phenotype (%): 2% and 3%
  Population Mitochondria Different-Phenotype (%): 1% and 0%
  Population Mitotic Cells (%): 55% and 52%
  Population Normal (%): 100%
  Population Pyknosed Nuclei (%): 21% and 19%
  Total Cell Count: 180 and 189
Fibroblast; [2]
  Population Apoptotic (%): 61% and 53%
  Population Fragmented Nuclei (%): 15% and 23%
  Population Healthy Nuclei (%): 47% and 50%
  Population Hoechst High Intensity Objects (%): 0%
  Population Membrane Permeable-Phenotype (%): 15% and 27%
  Population Mitochondria Different-Phenotype (%): 9% and 16%
  Population Mitotic Cells (%): 38% and 46%
  Population Normal (%): 100% and 99%
  Population Pyknosed Nuclei (%): 36% and 25%
  Population Tubulin-Different-Phenotype (%): 58% and 63%
  Total Cell Count: 107 and 167
Fibroblast; [3]
  Population Apoptotic (%): 51% and 77%
  Population Fragmented Nuclei (%): 7% and 16%
  Population Healthy Nuclei (%): 71% and 63%
  Population Hoechst High Intensity Objects (%): 0% and 1%
  Population Membrane Permeable-Phenotype (%): 5% and 7%
  Population Mitochondria Different-Phenotype (%): 7% and 1%
  Population Mitotic Cells (%): 48% and 22%
  Population Normal (%): 100% and 98%
  Population Pyknosed Nuclei (%): 21% and 19%
  Population Tubulin-Different-Phenotype (%): 25% and 17%
  Total Cell Count: 180 and 184
Fibroblast; [4]
  Population Apoptotic (%): 71% and 72%
  Population Fragmented Nuclei (%): 17% and 21%
  Population Healthy Nuclei (%): 50% and 53%
  Population Hoechst High Intensity Objects (%): 0%
  Population Membrane Permeable-Phenotype (%): 14% and 13%
  Population Mitochondria Different-Phenotype (%): 28% and 21%
  Population Mitotic Cells (%): 28% and 27%
  Population Normal (%): 100% and 99%
  Population Pyknosed Nuclei (%): 31% and 24%
  Population Tubulin-Different-Phenotype (%): 56% and 58%
  Total Cell Count: 112 and 153
Fibroblast; [5]
  Population Apoptotic (%): 62% and 71%
  Population Fragmented Nuclei (%): 8% and 9%
  Population Healthy Nuclei (%): 58% and 63%
  Population Hoechst High Intensity Objects (%): 0%
  Population Membrane Permeable-Phenotype (%): 16% and 8%
  Population Mitochondria Different-Phenotype (%): 7% and 0%
  Population Mitotic Cells (%): 37% and 28%
  Population Normal (%): 100%
  Population Pyknosed Nuclei (%): 32% and 27%
  Population Tubulin-Different-Phenotype (%): 34% and 15%
  Total Cell Count: 178 and 166
Fibroblast; [6]
  Population Apoptotic (%): 83% and 78%
  Population Fragmented Nuclei (%): 18% and 26%
  Population Healthy Nuclei (%): 45% and 50%
  Population Hoechst High Intensity Objects (%): 0%
  Population Membrane Permeable-Phenotype (%): 9% and 13%
  Population Mitotic Cells (%): 16% and 21%
  Population Normal (%): 100% and 99%
  Population Pyknosed Nuclei (%): 36% and 23%
  Population Tubulin-Different-Phenotype (%): 44% and 63%
  Total Cell Count: 115 and 158
HEK-293T; [1]
  Population Apoptotic (%): 65% and 77%
  Population Fragmented Nuclei (%): 5% and 4%
  Population Healthy Nuclei (%): 75%
  Population Hoechst High Intensity Objects (%): 15%
  Population Membrane Permeable-Phenotype (%): 4% and 1%
  Population Mitochondria Different-Phenotype (%): 42% and 53%
  Population Mitotic Cells (%): 34% and 22%
  Population Normal (%): 84%
  Population Pyknosed Nuclei (%): 18% and 20%
  Population Tubulin-Different-Phenotype (%): 74% and 82%
  Total Cell Count: 329 and 381
HEK-293T; [2]
  Population Apoptotic (%): 78% and 82%
  Population Fragmented Nuclei (%): 6% and 3%
  Population Healthy Nuclei (%): 75% and 73%
  Population Hoechst High Intensity Objects (%): 27% and 26%
  Population Membrane Permeable-Phenotype (%): 7%
  Population Mitochondria Different-Phenotype (%): 65% and 75%
  Population Mitotic Cells (%): 21% and 17%
  Population Normal (%): 72% and 73%
  Population Pyknosed Nuclei (%): 18% and 22%
  Population Tubulin-Different-Phenotype (%): 70% and 63%
  Total Cell Count: 285 and 270
HEK-293T; [3]
  Population Apoptotic (%): 76% and 75%
  Population Fragmented Nuclei (%): 5%
  Population Healthy Nuclei (%): 80% and 74%
  Population Hoechst High Intensity Objects (%): 17% and 20%
  Population Membrane Permeable-Phenotype (%): 2% and 1%
  Population Mitochondria Different-Phenotype (%): 49% and 52%
  Population Mitotic Cells (%): 23% and 25%
  Population Normal (%): 82% and 80%
  Population Pyknosed Nuclei (%): 14% and 20%
  Population Tubulin-Different-Phenotype (%): 69% and 74%
  Total Cell Count: 332 and 395
HEK-293T; [4]
  Population Apoptotic (%): 77% and 75%
  Population Fragmented Nuclei (%): 9% and 3%
  Population Healthy Nuclei (%): 65% and 68%
  Population Hoechst High Intensity Objects (%): 30% and 33%
  Population Membrane Permeable-Phenotype (%): 7% and 5%
  Population Mitochondria Different-Phenotype (%): 77% and 80%
  Population Mitotic Cells (%): 22% and 25%
  Population Normal (%): 69% and 66%
  Population Pyknosed Nuclei (%): 25% and 28%
  Population Tubulin-Different-Phenotype (%): 85%
  Total Cell Count: 268 and 254
HEK-293T; [5]
  Population Apoptotic (%): 76% and 85%
  Population Fragmented Nuclei (%): 6%
  Population Healthy Nuclei (%): 82% and 78%
  Population Hoechst High Intensity Objects (%): 11% and 17%
  Population Membrane Permeable-Phenotype (%): 3% and 0%
  Population Mitochondria Different-Phenotype (%): 52% and 59%
  Population Mitotic Cells (%): 23% and 14%
  Population Normal (%): 88% and 82%
  Population Pyknosed Nuclei (%): 11% and 15%
  Population Tubulin-Different-Phenotype (%): 64% and 63%
  Total Cell Count: 294 and 328
HEK-293T; [6]
  Population Apoptotic (%): 84% and 89%
  Population Fragmented Nuclei (%): 8% and 5%
  Population Healthy Nuclei (%): 71% and 70%
  Population Hoechst High Intensity Objects (%): 28% and 20%
  Population Membrane Permeable-Phenotype (%): 3% and 2%
  Population Mitochondria Different-Phenotype (%): 77% and 84%
  Population Mitotic Cells (%): 15% and 10%
  Population Normal (%): 71% and 79%
  Population Pyknosed Nuclei (%): 20% and 24%
  Population Tubulin-Different-Phenotype (%): 83% and 87%
  Total Cell Count: 309 and 250
U2OS; [1]
  Population Apoptotic (%): 40% and 96%
  Population Fragmented Nuclei (%): 10% and 3%
  Population Healthy Nuclei (%): 82% and 88%
  Population Hoechst High Intensity Objects (%): 0%
  Population Membrane Permeable-Phenotype (%): 1%
  Population Mitochondria Different-Phenotype (%): 0% and 3%
  Population Normal (%): 100%
  Population Pyknosed Nuclei (%): 6% and 7%
  Population Tubulin-Different-Phenotype (%): 58% and 74%
U2OS; [2]
  Population Apoptotic (%): 50% and 80%
  Population Healthy Nuclei (%): 47% and 59%
  Population Hoechst High Intensity Objects (%): 1% and 0%
  Population Membrane Permeable-Phenotype (%): 14% and 17%
  Population Mitochondria Different-Phenotype (%): 17% and 31%
  Population Mitotic Cells (%): 50% and 19%
  Population Normal (%): 98% and 100%
  Population Pyknosed Nuclei (%): 23% and 32%
  Population Tubulin-Different-Phenotype (%): 82% and 77%
  Total Cell Count: 60 and 161
U2OS; [3]
  Population Apoptotic (%): 66% and 72%
  Population Fragmented Nuclei (%): 6% and 3%
  Population Healthy Nuclei (%): 87%
  Population Hoechst High Intensity Objects (%): 0%
  Population Membrane Permeable-Phenotype (%): 1%
  Population Mitochondria Different-Phenotype (%): 1%
  Population Mitotic Cells (%): 33% and 27%
  Population Normal (%): 100% and 99%
  Population Pyknosed Nuclei (%): 6% and 9%
  Population Tubulin-Different-Phenotype (%): 56% and 71%
U2OS; [4]
  Population Apoptotic (%): 65% and 93%
  Population Fragmented Nuclei (%): 17% and 11%
  Population Healthy Nuclei (%): 31% and 25%
  Population Hoechst High Intensity Objects (%): 1% and 0%
  Population Membrane Permeable-Phenotype (%): 12% and 14%
  Population Normal (%): 98% and 99%
  Population Pyknosed Nuclei (%): 50% and 63%
  Population Tubulin-Different-Phenotype (%): 81% and 57%
  Total Cell Count: 52 and 141
U2OS; [5]
  Population Fragmented Nuclei (%): 4%
  Population Healthy Nuclei (%): 85% and 86%
  Population Hoechst High Intensity Objects (%): 0%
  Population Membrane Permeable-Phenotype (%): 2% and 1%
  Population Mitochondria Different-Phenotype (%): 0% and 1%
  Population Normal (%): 99% and 100%
  Population Pyknosed Nuclei (%): 9%
  Population Tubulin-Different-Phenotype (%): 57% and 77%
U2OS; [6]
  Population Apoptotic (%): 96% and 86%
  Population Fragmented Nuclei (%): 9% and 19%
  Population Healthy Nuclei (%): 11% and 19%
  Population Hoechst High Intensity Objects (%): 2%
  Population Membrane Permeable-Phenotype (%): 56% and 22%
  Population Mitochondria Different-Phenotype (%): 62% and 22%
  Population Mitotic Cells (%): 3% and 13%
  Population Normal (%): 97%
  Population Pyknosed Nuclei (%): 78% and 61%
  Population Tubulin-Different-Phenotype (%): 75% and 100%
  Total Cell Count: 141 and 48
